{
  "source": "paper PMC12015351",
  "about": "(Scientific Reports, 2025)",
  "key": {"Caco-2 cells": {"tested_on": "Caco-2 cells", "experiment": "Cell viability assay, xCelligence RTCA-DP, Caco-2", "assay_type": "cell-based, human", "conditions": "50 µM", "how_it_was_run": "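Impedance-based real-time cell index monitoring. Seeding in e-plates: 15 × 10³ cells/well for Calu-3, 10 × 10³ for Caco-2. Plates rested 20 min at room temperature, then held at 37 °C, 5% CO2. After 24 h, medium replaced with test compound at 50, 10, 2 or 0.4 µM; 2 replicates per line. Readings every 15 min for 72 h; ~100 h curves compared with control.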"}, "[1]": {"target": "3CL Protease (SARS-CoV-2) (Severe acute respiratory syndrome coronavirus 2, UniProt P0DTD1)", "experiment": "biochemical", "conditions": "read-out: inhibition of in vitro protease activity"}, "[2]": {"conditions": "person with VITT after ChAdOx1-S vaccine; cited from earlier work"}, "Calu-3 cells": {"tested_on": "Calu-3 cells", "experiment": "Cell viability assay, xCelligence RTCA-DP, Calu-3", "assay_type": "cell-based, human"}, "[3]": {"tested_on": "SARS-CoV-2 replicon in Calu-3 cells", "experiment": "microbe, parasite or virus in culture", "assay_type": "cell-based", "conditions": "for activity level in presence of Cnd: Calu-3, specific dose of Cnd (candesartan)"}, "[4]": {"tested_on": "SARS-CoV-2 replicon in Caco-2 cells", "assay_type": "cell-based", "conditions": "for activity level in presence of Cnd: Caco-2, specific dose of Cnd (candesartan)"}, "[5]": {"tested_on": "SARS-CoV-2 growth in lung cells", "conditions": "cited from earlier work"}, "SARS-CoV-2": {"tested_on": "SARS-CoV-2", "conditions": "mouse models; cited from earlier work"}, "[6]": {"tested_on": "SARS-CoV-2-induced cytopathic effects in human A549 cells (A549/ACE2)", "conditions": "live virus; cited from earlier work"}, "[7]": {"tested_on": "SARS-CoV-2-induced cytopathic effects in Vero E6", "conditions": "live virus; cited from earlier work"}, "3CLpro [8]": {"tested_on": "3CLpro", "conditions": "FRET-based enzymatic assay; cited from earlier work"}, "3CLpro [9]": {"tested_on": "3CLpro", "conditions": "read-out: IC50 on 3CLpro activity; cited from earlier work"}},
  "data": [
    {"smiles": "COc1ccc2c(O[C@@H]3C[C@H]4C(=O)N[C@]5(C(=O)NS(=O)(=O)C6CC6)C[C@H]5/C=C\\CCCCN(C)C(=O)[C@@H]4C3)cc(-c3nc(C(C)C)cs3)nc2c1C", "note": "[Drug B18, Simeprevir]", "values": [
      {"measurement": "effect on cell proliferation (cell index)", "setting": "Caco-2 cells", "result": "toxic effects"}
    ]},
    {"smiles": "CC1=NN(c2ccc(C)c(C)c2)C(=O)/C1=N\\Nc1cccc(-c2cccc(C(=O)O)c2)c1O", "note": "[Elt, Eltrombopag]", "values": [
      {"measurement": "inhibition at 50 µM", "setting": "[1]", "result": "≥ 50", "unit": "%"},
      {"measurement": "platelet levels", "setting": "[2]", "result": "normalized"},
      {"measurement": "effect on cell proliferation (cell index)", "setting": "Caco-2 cells", "result": "toxic effects"},
      {"measurement": "effect on cell proliferation (cell index)", "setting": "Calu-3 cells; 50 µM", "result": "reduced cell proliferation"},
      {"measurement": "activity level in presence of Cnd", "setting": "[3]", "result": "activity at the nanomolar (nM) level"},
      {"measurement": "activity level in presence of Cnd", "setting": "[4]", "result": "activity at the nanomolar (nM) level"}
    ]},
    {"smiles": "CC(C)C(=O)OCC(=O)[C@@]12O[C@H](C3CCCCC3)O[C@@H]1C[C@H]1[C@@H]3CCC4=CC(=O)C=C[C@]4(C)[C@H]3[C@@H](O)C[C@@]12C", "note": "[Drug B12, Ciclesonide]", "values": [
      {"measurement": "effect on cell proliferation (cell index)", "setting": "Caco-2 cells", "result": "toxic effects"},
      {"measurement": "effect on cell proliferation (cell index)", "setting": "Calu-3 cells; 50 µM", "result": "reduced cell proliferation"}
    ]},
    {"smiles": "CC(=O)[C@@]1(O)CC[C@H]2[C@@H]3C[C@H](C)C4=CC(=O)C=C[C@]4(C)[C@@]3(F)[C@@H](O)C[C@@]21C", "note": "[Drug B9, Fluorometholone]", "values": [
      {"measurement": "inhibition at 50 µM", "setting": "[1]", "result": "≥ 50", "unit": "%"}
    ]},
    {"smiles": "CC(C)(C)c1cc(C(C)(C)C)c(NC(=O)c2c[nH]c3ccccc3c2=O)cc1O", "note": "[ivacaftor]", "values": [
      {"measurement": "SARS-CoV-2 growth", "setting": "[5]", "result": "inhibit SARS-CoV-2 growth"},
      {"measurement": "SARS-CoV-2 growth", "setting": "SARS-CoV-2", "result": "inhibit SARS-CoV-2 growth"}
    ]},
    {"smiles": "CC(C)COCC(CN(Cc1ccccc1)c1ccccc1)N1CCCC1", "note": "(stereo not shown) [bepridil]", "values": [
      {"measurement": "inhibition of SARS-CoV-2-induced cytopathic effects", "setting": "[6]", "result": "significant inhibition"},
      {"measurement": "inhibition of SARS-CoV-2-induced cytopathic effects", "setting": "[7]", "result": "significant inhibition"}
    ]},
    {"smiles": "NC(=O)C(c1ccccc1)(c1ccccc1)[C@@H]1CCN(CCc2ccc3c(c2)CCO3)C1", "note": "[Drug B25, Darifenacin]", "values": [
      {"measurement": "effect on cell proliferation (cell index)", "setting": "Calu-3 cells; 25 µM, after a certain period", "result": "reduced cell proliferation"},
      {"measurement": "effect on cell proliferation (cell index)", "setting": "Calu-3 cells; 50 µM", "result": "reduced cell proliferation"}
    ]},
    {"smiles": "CCOc1nc2cccc(C(=O)O)c2n1Cc1ccc(-c2ccccc2-c2nnn[nH]2)cc1", "note": "[Cnd, Candesartan]", "values": [
      {"measurement": "inhibition at 50 µM", "setting": "[1]", "result": "≥ 50", "unit": "%"},
      {"measurement": "inhibitory activity on 3CLpro", "setting": "3CLpro [8]", "result": "did not confirm"},
      {"measurement": "IC50 range in words, Calu-3", "setting": "[3]", "result": "sub-micromolar range"},
      {"measurement": "IC50 range in words, Caco-2", "setting": "[4]", "result": "sub-micromolar range"}
    ]},
    {"smiles": "C[C@@H]1CCO[C@H]2Cn3cc(C(=O)NCc4ccc(F)cc4F)c(=O)c(O)c3C(=O)N12", "note": "[Drug B23, Dolutegravir]", "values": [
      {"measurement": "inhibition at 50 µM", "setting": "[1]", "result": "≥ 50", "unit": "%"}
    ]},
    {"smiles": "CC(=O)OCC(=O)[C@@]12OC3(CCCC3)O[C@@H]1C[C@H]1[C@@H]3CCC4=CC(=O)C=C[C@]4(C)[C@@]3(F)[C@@H](O)C[C@@]12C", "note": "[Drug B5, Amcinonide]", "values": [
      {"measurement": "inhibition at 50 µM", "setting": "[1]", "result": "≥ 50", "unit": "%"},
      {"measurement": "IC50", "setting": "[3]; Severe acute respiratory syndrome coronavirus 2, Calu-3, read-out: IC50 (µM) in Calu-3 cells", "result": "2 to 5", "unit": "µM"},
      {"measurement": "activity level in presence of Cnd", "setting": "[4]", "result": "activity at the nanomolar (nM) level"}
    ]},
    {"smiles": "CC1(C)O[C@@H]2C[C@H]3[C@@H]4CCC5=CC(=O)C=C[C@]5(C)[C@H]4[C@@H](O)C[C@]3(C)[C@]2(C(=O)CO)O1", "note": "[Drug B7, Desonide]", "values": [
      {"measurement": "inhibition at 50 µM", "setting": "[1]", "result": "≥ 50", "unit": "%"}
    ]},
    {"smiles": "CC1(C)O[C@@H]2C[C@H]3[C@@H]4C[C@H](F)C5=CC(=O)C=C[C@]5(C)[C@@]4(F)[C@@H](O)C[C@]3(C)[C@]2(C(=O)CO)O1", "note": "[Drug B2, Fluocinolone]", "values": [
      {"measurement": "inhibition at 50 µM", "setting": "[1]", "result": "≥ 50", "unit": "%"}
    ]},
    {"smiles": "Cc1ccc(NC(=O)C2(c3ccc4c(c3)OC(F)(F)O4)CC2)nc1-c1cccc(C(=O)O)c1", "note": "[Drug B22, Lumacaftor]", "values": [
      {"measurement": "inhibition at 50 µM", "setting": "[1]", "result": "≥ 50", "unit": "%"},
      {"measurement": "SARS-CoV-2 growth", "setting": "[5]", "result": "inhibit SARS-CoV-2 growth"},
      {"measurement": "SARS-CoV-2 growth", "setting": "SARS-CoV-2", "result": "inhibit SARS-CoV-2 growth"},
      {"measurement": "IC50 range in words, Calu-3", "setting": "[3]", "result": "sub-micromolar range"},
      {"measurement": "IC50 range in words, Caco-2", "setting": "[4]", "result": "sub-micromolar range"},
      {"measurement": "activity level in presence of Cnd", "setting": "[4]", "result": "activity at the nanomolar (nM) level"}
    ]},
    {"smiles": "O=c1[nH]c2ccccc2n1C1CCN(CCCC(c2ccc(F)cc2)c2ccc(F)cc2)CC1", "note": "[Drug B11, Pimozide]", "values": [
      {"measurement": "inhibition at 50 µM", "setting": "[1]", "result": "≥ 50", "unit": "%"},
      {"measurement": "inhibition of SARS-CoV-2-induced cytopathic effects", "setting": "[6]", "result": "significant inhibition"},
      {"measurement": "inhibition of SARS-CoV-2-induced cytopathic effects", "setting": "[7]", "result": "significant inhibition"},
      {"measurement": "IC50", "setting": "3CLpro [9]", "result": 42.5, "unit": "µM"},
      {"measurement": "effect on cell proliferation (cell index)", "setting": "Calu-3 cells; 50 µM", "result": "reduced cell proliferation"},
      {"measurement": "activity level in presence of Cnd", "setting": "[3]", "result": "activity at the nanomolar (nM) level"},
      {"measurement": "activity level in presence of Cnd", "setting": "[4]", "result": "activity at the nanomolar (nM) level"}
    ]},
    {"smiles": "Cc1c(O)cccc1C(=O)N[C@@H](CSc1ccccc1)[C@H](O)CN1C[C@H]2CCCC[C@H]2C[C@H]1C(=O)NC(C)(C)C", "note": "[Drug B21, Nelfinavir]", "values": [
      {"measurement": "inhibition at 50 µM", "setting": "[1]", "result": "≥ 50", "unit": "%"}
    ]}
  ]
}
